The text below walks through data of ChEMBL document CHEMBL4376883, “Discovery and Optimization of Small Molecules Targeting the Protein-Protein Interaction of Heat Shock Protein 90 (Hsp90) and Cell Division Cycle 37 as Orally Active Inhibitors for the Treatment of Colorectal Cancer” (J Med Chem, 2020).

Some results are limits rather than exact numbers.

Data set [1] has as its target Heat shock protein HSP 90-beta/Hsp90 co-chaperone Cdc37 (Homo sapiens) (UniProt P08238+Q16543). Briefly: Inhibition of His-tagged HSP90/GST-tagged Cdc37 (unknown origin) protein-protein interaction at 100 uM measured after 1 hr by HTRF assay relative to control. It counts as protein-complex assay. In short, it runs like this:
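His-Hsp90 and GST-Cdc37 were premixed at a final 80 nM in PBS with 200 mM KF, pH 7.4. Compound was added and the mix incubated 1 h at 37 °C, then read by HTRF. Inhibition rate was taken at 100 μM compound.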

In data set [2] the test system is L02. Kind of data set: Cytotoxicity against human L02 cells measured after 72 hrs by CCK8 assay. The following applies: L02, 72 h. The class given is functional, cell-based. In outline:
(§1)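 Cells grown in RPMI 1640 with 10% FBS at 37 °C, 5% CO2; STR-authenticated and mycoplasma-checked. Seeded at 3000-5000 cells/well and left 24 h. Serial compound dilutions added for 72 h, with matched DMSO as control. Viability read by CCK8 kit using the standard protocol. IC50 values derived from at least three parallel experiments.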

The target of data set [3] is T1, Heat shock protein HSP90 (Homo sapiens, UniProt P07900+P08238). Briefly: Binding affinity to recombinant […] HSP90 N-terminal domain (9 to 236 residues) (unknown origin) expressed in Escherichia coli BL21 (DE3) by isothermal calorimetric method. In short, it runs like this: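 ITC: 50 µM Hsp90 in the cell and 300 µM compound in the syringe, both in 20 mM Tris-HCl, 150 mM NaCl, pH 7.4. Nineteen injections at 180 s intervals with stirring at 1000 rpm.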

Data set [4] concerns A549. Briefly: Antiproliferative activity against human A549 cells measured after 72 hrs by CCK8 assay. It counts as functional, cell-based. The following applies: A549, 72 h. In outline: as §1
Data set [5] relates to HCT-116. Briefly: Antiproliferative activity against human HCT116 cells measured after 72 hrs by CCK8 assay. The conditions noted are these: HCT-116, 72 h. It counts as functional, cell-based. In short, it runs like this: as §1
Data set [6] addresses T1, Heat shock protein HSP90. Kind of data set: Binding affinity to recombinant […] biotinylated-HSP90 N-terminal domain (9 to 236 residues) (unknown origin) expressed in Escherichia coli BL21 (DE3) by biolayer interferometry. In short, it runs like this: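 Biotinylated Hsp90 (100 µg/mL) loaded onto streptavidin sensors prewetted 10 min in PBS with 0.05% BSA and 0.01% Tween 20. Analyte binding measured at 28 °C. Double reference subtraction applied; data fitted to a 1:1 model with K_D = K_off/K_on.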

Data set [7] is described as follows: Distribution coefficient, log D of the compound at pH 7.4 by potentiometric titration method. It counts as physicochemical. The following applies: octanol/water. In short, it runs like this: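 log D at pH 7.4 measured by potentiometric titration on a Gemini Profiler.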
Data set [8] concerns the target T1, Heat shock protein HSP90. Briefly: Inhibition of recombinant full-length HSP90 ATPase activity N-terminal domain (9 to 236 residues) (unknown origin) expressed in Escherichia coli BL21 (DE3) measured after 1 hr by ADP hunter plus assay.
The target in data set [9] is T1, Heat shock protein HSP90. Kind of data set: Binding affinity to recombinant […] HSP90 N-terminal domain (9 to 236 residues) (unknown origin) expressed in Escherichia coli BL21 (DE3) assessed as change in melting temperature by SYPRO dye based thermal shift assay. In outline:
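Hsp90 N-terminal domain (10 µM) mixed with compound at 200, 100, 50 or 10 µM in 1× PBS, pH 8.0, with 6× SYPRO Orange. Heated from room temperature to 99 °C at 1 °C/min; fluorescence read at 492 nm excitation and 610 nm emission.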

Data set [10] is described as follows: Permeability of the compound at pH 7.4 by PAMPA. The class given is ADME. The conditions noted are these: read-out: permeability. In outline:
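Permeability coefficient (Pe) was measured at pH 7.4 by double-sink PAMPA.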

Take `CCC(CC)Nc1nccc(Nc2ccc(N(CC(=O)O)S(=O)(=O)c3c(C)cc(C)cc3C)cc2)n1`: the inhibition in data set [1] was below 50%.

Molecule `CCNc1nccc(Nc2ccc(N(CC(=O)OC)S(=O)(=O)c3c(C)cc(C)cc3C)cc2)n1` yielded an inhibition in data set [1] below 50%.

In turn, `COC(=O)CN(c1ccc(Nc2ccnc(N3CCCC3)n2)cc1)S(=O)(=O)c1c(C)cc(C)cc1C` gave an inhibition in data set [1] of 65.4%.

`COc1ccc(OC)c(S(=O)(=O)Nc2ccc(Nc3ccnc(N4CCCC4)n3)cc2)c1` yielded an inhibition in [1] of 41.8%.

The molecule `CNc1nccc(Nc2ccc(N(CC(=O)O)S(=O)(=O)c3c(C)cc(C)cc3C)cc2)n1` gave an inhibition in data set [1] below 50%.

`CCNc1nccc(Nc2ccc(N(CC(=O)O)S(=O)(=O)c3c(C)cc(C)cc3C)cc2)n1` had an inhibition in data set [1] below 50%.

The molecule `Cc1cc(C)c(S(=O)(=O)N(Cc2ccc(Cl)cc2)c2ccc(Nc3ccnc(N4CCCC4)n3)cc2)c(C)c1` yielded an inhibition in data set [1] below 50%.

In turn, `Cc1cc(C)c(S(=O)(=O)N(CC(N)=O)c2ccc(Nc3ccnc(N4CCCC4)n3)cc2)c(C)c1` showed an inhibition in data set [1] below 50%.

In data set [1], `COC(=O)CN(c1ccc(Nc2ccnc(N3CCCCCC3)n2)cc1)S(=O)(=O)c1c(C)cc(C)cc1C` returned an inhibition below 50%.

As for `O=S(=O)(Nc1ccc(Nc2ccnc(N3CCCC3)n2)cc1)c1ccc(C(F)(F)F)cc1`, in data set [1], the inhibition is below 20%.

Turning to `Cc1cc(C)c(S(=O)(=O)N(CC(=O)O)c2ccc(Nc3ccnc(N4CCN(C)CC4)n3)cc2)c(C)c1`, in data set [1], the inhibition is 71.1%.

For `CNc1nccc(Nc2ccc(N(CC(=O)OC)S(=O)(=O)c3c(C)cc(C)cc3C)cc2)n1`, the inhibition in [1] was below 50%.

`COc1ccc(S(=O)(=O)Nc2ccc(Nc3ccnc(N4CCCC4)n3)cc2)c(OC)c1` yielded an inhibition in data set [1] of 36.2%.

With `Cc1cc(C)c(S(=O)(=O)Nc2ccc(Nc3ccnc(N4CCCC4)n3)cc2)c(C)c1`, the inhibition in data set [1] was 66%.

On to `COC(=O)CN(c1ccc(Nc2ccnc(N3CCNCC3)n2)cc1)S(=O)(=O)c1c(C)cc(C)cc1C`, for which the 50% inhibitory concentration (IC50) in [2] was above 50 µM; in data set [4], 43.3 µM; in [5] it was 6.25 µM; in data set [8], above 100 µM. Moreover, the results for the Kd in [3] and in data set [6] were 1.73 µM and 1.97 µM, respectively. In data set [1], this molecule had an inhibition of 95.5%. In data set [7], this molecule showed a pH-dependent lipophilicity (logD) of 2.63. Moreover, the ΔTm in data set [9] was 3.53 °C. Also, the Papp in [10] stood at 101 ×10⁻⁶ cm/s.

In data set [1], `Cc1cc(C)c(S(=O)(=O)N(CC#N)c2ccc(Nc3ccnc(N4CCNCC4)n3)cc2)c(C)c1` gave an inhibition of 64.3%. The logD in data set [7] came out at 2.01. In [8], the IC50 was above 100 µM. For the same molecule, the ΔTm in data set [9] was 1.1 °C. Besides, the Papp in [10] was found to be 61.5 ×10⁻⁶ cm/s.

With `CCN(CC)c1nccc(Nc2ccc(N(CC(=O)O)S(=O)(=O)c3c(C)cc(C)cc3C)cc2)n1`, the inhibition in data set [1] turned out to be 79.6%.

Regarding `Cc1cc(C)c(S(=O)(=O)N(Cc2nnn[nH]2)c2ccc(Nc3ccnc(N4CCNCC4)n3)cc2)c(C)c1`, the IC50 in [2] was above 50 µM; in data set [4], 37.9 µM; in [5], 5.42 µM; in data set [8], above 100 µM. Moreover, the figures for the dissociation constant Kd in [3] and in data set [6] were 2.4 µM and 5.5 µM, respectively. In data set [1], this molecule came in with an inhibition of 98.6%. Moreover, in data set [9], the ΔTm was determined as 1.36 °C. Moreover, the Papp in [10] was 55.4 ×10⁻⁶ cm/s.

In turn, `CCC(CC)Nc1nccc(Nc2ccc(N(CC(=O)OC)S(=O)(=O)c3c(C)cc(C)cc3C)cc2)n1` displayed an inhibition in [1] below 50%.

`Cc1cc(C)c(S(=O)(=O)N(Cc2ccc(C(C)C)cc2)c2ccc(Nc3ccnc(N4CCCC4)n3)cc2)c(C)c1` registered an inhibition in data set [1] below 50%.

The molecule `CC(C)(C)c1ccc(S(=O)(=O)Nc2ccc(Nc3ccnc(N4CCCC4)n3)cc2)cc1` had an inhibition in [1] below 20%.

With `Cc1cc(C)c(S(=O)(=O)N(Cc2ccc(C(=O)O)cc2)c2ccc(Nc3ccnc(N4CCCC4)n3)cc2)c(C)c1`, the inhibition in data set [1] is 52.8%.

In turn, `Cc1cc(C)c(S(=O)(=O)N(CC(=O)O)c2ccc(Nc3ccnc(NC4CC4)n3)cc2)c(C)c1` showed an inhibition in data set [1] below 50%.

For the molecule `COc1ccc(S(=O)(=O)Nc2ccc(Nc3ccnc(N4CCCC4)n3)cc2)cc1`, the inhibition in data set [1] was below 20%.

On to `CCN(CC)c1nccc(Nc2ccc(N(CC(=O)OC)S(=O)(=O)c3c(C)cc(C)cc3C)cc2)n1`, for which the inhibition in [1] was below 50%.

As to `COc1cc(S(=O)(=O)Nc2ccc(Nc3ccnc(N4CCCC4)n3)cc2)c(C)cc1C`, the dissociation constant Kd in [6] came to 21.1 µM. The molecule further gave an inhibition in [1] of 56.3%. This molecule also displayed a logD in data set [7] of 4.82. Besides, in data set [10], the Papp was 65.9 ×10⁻⁶ cm/s.

`Cc1cc(C)c(S(=O)(=O)N(CC(=O)O)c2ccc(Nc3ccnc(N4CCCCCC4)n3)cc2)c(C)c1`: in data set [1], the inhibition was below 50%.

In the case of `COC(=O)CN(c1ccc(Nc2ccnc(N3CCCCC3)n2)cc1)S(=O)(=O)c1c(C)cc(C)cc1C`, in [1], the inhibition came to 79.1%.

In the case of `COC(=O)CN(c1ccc(Nc2ccnc(NC3CC3)n2)cc1)S(=O)(=O)c1c(C)cc(C)cc1C`, the inhibition in data set [1] was below 50%.

Consider `Cc1cc(C)c(S(=O)(=O)N(CC(=O)NO)c2ccc(Nc3ccnc(N4CCNCC4)n3)cc2)c(C)c1`, for which the IC50 in [2] was 21.9 µM; in [4], 16.2 µM; in [5] it was 3.94 µM; in data set [8], above 100 µM. The Kd in [3] was 5.49 µM; in [6], 2.66 µM. Further, the inhibition in [1] stood at 96.2%. The molecule further showed a logD in [7] of 0.82. Besides, in [9], the ΔTm came out at 1.59 °C. The Papp in data set [10] was found to be 44.1 ×10⁻⁶ cm/s.

Regarding `O=S(=O)(Nc1ccc(Nc2ccnc(N3CCCC3)n2)cc1)c1ccc2ccccc2c1`, the inhibition in [1] worked out at 46.7%.

In data set [1], `COc1ccc(CN(c2ccc(Nc3ccnc(N4CCCC4)n3)cc2)S(=O)(=O)c2c(C)cc(C)cc2C)cc1` had an inhibition below 50%.

Molecule `COC(=O)CN(c1ccc(Nc2ccnc(N3CCN(C)CC3)n2)cc1)S(=O)(=O)c1c(C)cc(C)cc1C` showed an inhibition in data set [1] of 70.1%.

In turn, `Cc1cc(C)c(S(=O)(=O)N(CC(=O)O)c2ccc(Nc3ccnc(N4CCCCC4)n3)cc2)c(C)c1` displayed an inhibition in data set [1] of 86.2%.
